Active and inactive are the calls of the source. The rule behind the calls is not given here.
Experiments:
RAW264.7 [1] = assay: Antiinflammatory activity in mouse RAW264.7 cells assessed as LPS-induced nitrite levels at 1 uM treated 1 hr before LPS challenge measured after 24 hrs by Griess reaction (Rvb=46.6 +/- 0.4); format: functional
In short: (§1)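 RAW 264.7 cells were seeded at 2 × 10^5 cells/well in DMEM with 5% heat-inactivated FBS, penicillin and streptomycin, and left to adhere overnight. Cells got DMSO or compound at 37 °C for 1 h, then 1 µg/mL LPS (E. coli 0111:B4) for 24 h. Medium nitrite was read by Griess (550 nm, NaNO2 standard), TNF-α by ELISA and PGE2 by EIA. Means ± SEM, N = 3-4.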

RAW264.7 [2] = assay: Antiinflammatory activity in mouse RAW264.7 cells assessed as inhibition of LPS-induced TNFalpha formation at 1 uM treated 1 hr before LPS challenge measured after 24 hrs by ELISA; format: functional; in short: as §1
RAW264.7 [3] = assay: Antiinflammatory activity in mouse RAW264.7 cells assessed as inhibition of LPS-induced prostaglandin E2 formation at 1 uM treated 1 hr before LPS challenge measured after 24 hrs by EIA; format: functional; in short: as §1
RAW264.7 [4] = assay: Cytotoxicity against mouse RAW264.7 cells assessed as LDH release; format: cell-based
N9 [5] = assay: Cytotoxicity against mouse N9 cells assessed as LDH release; format: cell-based
Mast cell [6] = assay: Inhibition of secretagogue-induced histamine release in Sprague-Dawley rat peritoneal mast cells at 30 uM […] secretagogue challenge measured after 15 mins; format: functional; settings: read-out: INH, in the assay text read “3 mins before” for “30 mins before”
In short: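 Peritoneal mast cells came from exsanguinated Sprague-Dawley rats by heparinized Tyrode's lavage, purified through 38% BSA, and resuspended at (1-1.5) × 10^6 cells/mL in Tyrode's with 0.1% BSA. Supernatant β-glucuronidase was read at 550 nm (phenolphthalein glucuronide, pH 4.5) and histamine by o-phthaldialdehyde fluorescence at 350/450 nm. Release is % of the Triton X-100 total.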

Neutrophil [7] = assay: Inhibition of secretagogue-induced histamine release in rat neutrophils at 30 uM treated 30 mins before secretagogue challenge measured after 15 mins; format: functional, cell-based
Neutrophil [8] = assay: Inhibition of secretagogue-induced beta-glucuronidase release in rat neutrophils at 30 uM treated 30 mins before secretagogue challenge measured after 15 mins; format: functional, cell-based
Neutrophil [9] = assay: Inhibition of secretagogue-induced superoxide anion generation in rat neutrophils at 30 uM treated 30 mins before secretagogue challenge measured after 15 mins; format: functional, cell-based
Mast cell [10] = assay: Inhibition of secretagogue-induced beta-glucuronidase release in Sprague-Dawley rat peritoneal mast cells at 30 uM treated 3 mins before secretagogue challenge measured after 15 mins
N9 [11] = assay: Antiinflammatory activity in mouse N9 cells assessed as inhibition of LPS and IFN-gamma-induced TNFalpha formation at 3 uM treated 1 hr before LPS and IFN-gamma challenge measured after 24 hrs by ELISA; settings: N9, read-out: INH
N9 [12] = assay: Antiinflammatory activity in mouse N9 cells assessed as inhibition of LPS and IFN-gamma-induced nitrite formation at 3 uM treated 1 hr before LPS and IFN-gamma challenge measured after 24 hrs by Griess reaction; settings: N9, read-out: INH
Mast cell [13] = assay: Secretagogue-induced histamine release in Sprague-Dawley rat peritoneal mast cells at 30 uM treated 3 mins before secretagogue challenge measured after 15 mins

`COC1=CC(=O)c2ccc3cc(OC)cc(O)c3c2C1=O` [DENBINOBIN] was tested, and the Activity (RAW264.7 [1]) was 40.4 µM, the inhibition at 1 µM (RAW264.7 [2]) was 62% and the inhibition at 1 µM (RAW264.7 [3]) was 43%. The Activity (RAW264.7 [4]) was less than 10%, the Activity (N9 [5]) was less than 10% and the inhibition at 30 µM (Mast cell [6]) was 39%. For the same compound, the Activity (Neutrophil [7]) was “inactive”, the Activity (Neutrophil [8]) was “inactive” and the Activity (Neutrophil [9]) was “inactive”. The inhibition at 30 µM (Mast cell [10]) was 40%, the inhibition at 3 µM (N9 [11]) was 70% and the inhibition at 3 µM (N9 [12]) was 44%.

In the case of `CCN(CC)CCCC(C)Nc1c2ccc(Cl)cc2nc2ccc(OC)cc12` (centres undefined) [QUINACRINE], the histamine release at 30 µM (Mast cell [13]) is reported as 18.4% and the inhibition at 30 µM (Mast cell [10]) is reported as 8.7%.

Source: ChEMBL document CHEMBL1155751, “Two phenanthraquinones from Dendrobium moniliforme” (J Nat Prod, 2001)
